Source: PubChem BioAssay (several laboratories)
Hits are enriched below; roughly 1.8% of the tested compounds scored in any of these assays.
TDP2 inh: TDP2 (human) inhibition, absorbance primary screen; actives 0.34% (n = 370,000); inhibition, % at 12.8 µM; recombinant TDP2, T5PNP hydrolysis, p-nitrophenol absorbance 415 nm;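 active means inhibition above the mean of all tested compounds plus 3 SD, set per campaign, cut at about 25% in these data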;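 further: 0% = DMSO with enzyme and 100% = buffer with substrate but no TDP2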
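Assay system: Recombinant human TDP2 | Quantity: 120 nM TDP2 per well | Incubation: 2 h at 37 °C | Signal: Epi absorbance | Evaluation: Percent inhibition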
Fh CTSL1 inh: cathepsin L1 inhibition, PFM18AAP counter-screen. recombinant F. hepatica cathepsin L1, Z-Leu-Arg-MCA fluorescence. inhibition, % at 5.96 µM. actives 0.49% (n = 300,000). AID 1906;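 active means inhibition above the mean of all tested compounds plus 3 SD, set per screening campaign, cut at about 17% in these data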;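 further: 0% = plate median of test compound wells and 100% = 1 µM Z-Phe-Ala-diazomethylketone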
Apaf-1 inh: inhibitors of human Apaf-1 apoptosome | AID 489030 | reconstituted apoptosome caspase-3 activity, DEVD-Rh110 fluorescence | O14727 | actives 0.71% (n = 330,000) | inhibition, % at 20 µM; active means inhibition of at least 40% at 20 µM;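 further: plate controls were DMSO wells for no effect and DEVD-CHO caspase inhibitor wells for full effect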
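Assay system – apoptosome proteins · Medium – Hepes buffer, pH 7.5 · Also added – cytochrome c with DEVD-Rh110 · Timing – 30 min compound preincubation, 50 min activation, room temperature · Detection – Rh110 fluorescence, excitation 480 nm, emission 540 nm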
PAD4 FP inh: inhibitors of human PAD4; actives 0.41% (n = 330,000); recombinant PAD4, RCA probe fluorescence polarization; inhibition, % at 6.36 µM; Q9UM07; AID 485272;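 active means percent inhibition above a cutoff equal to the mean of all tested compounds plus 3 SD, cut at about 15% in these data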;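 further: 0% = PAD4 with RCA probe and DMSO and 100% = probe without PAD4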
GSTO1 inh: counter-screen for RBBP9 inhibitors: inhibitors of human GSTO1. recombinant GSTO1, activity-based probe fluorescence polarization. actives 1.1% (n = 300,000). inhibition, % at 5.96 µM. AID 1974. P78417;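 active means inhibition above the campaign mean inhibition plus 3 SD, cut at about 35% in these data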;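 further: 0% = GSTO1-1 with DMSO and 100% = wells lacking GSTO1-1 enzyme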
* hit, by the source's call; . = not tested or not shown.

SMILES | TDP2 inh | Fh CTSL1 inh | Apaf-1 inh | PAD4 FP inh | GSTO1 inh
Cc1ccc(C(=O)Nc2cccc3ccccc23)cc1 | 1.4 | -0.7 | 3.2 | 0.7 | 0.2
O=C1C(C=Nc2ccccc2O)=C(O)c2ccccc21 | -16.9 | 3.4 | -1.1 | -7.7 | 6.2
CCOc1ccc(S(=O)(=O)N(C(=O)c2ccco2)c2cc3sc(=O)oc3c3ccccc23)cc1 | 1.2 | -3.5 | 23.3 | 11.7 | 37.2*
COc1cc(CC(=O)OCC(=O)NC2CC2)cc(OC)c1OC | 2.9 | 46.1* | 4.4 | -1.8 | -2.9
C[C@H]1CN([C@@H](C)CO)C(=O)CCCn2cc(nn2)CO[C@@H]1CN(C)S(=O)(=O)c1cn(C)cn1 | 0.3 | . | . | . | .
CCOC(=O)/C=C/C(=O)OCc1csc(CC(=O)Nc2ccccc2C)n1 | -11.3 | 7.0 | 10.9 | -3.9 | 10.8
CC(=O)Oc1oc(-c2ccccc2)nc1C=Nc1ccc(N(C)C)cc1 | 1.2 | 18.2* | -6.5 | 2.3 | 6.4
Cc1cc(C)n2nc(C(=O)OCC(=O)c3ccccc3Cl)nc2n1 | 2.6 | . | -13.7 | 0.1 | .
O=C(NC(=S)Nn1cnc2c(cnn2-c2ccccc2)c1=O)c1ccc(Oc2ccccc2)cc1 | -0.8 | 6.2 | 40.7* | -3.2 | 1.7
COc1cc(C2C(C#N)=C(N)OC3=C2C(=O)CCC3)c([N+](=O)[O-])cc1OC (stereo not given) | 6.5 | -2.3 | . | -6.4 | 37.5*
O=C(CCl)Nc1cn(-c2ccccc2)nc1-c1ccc(F)cc1 | -3.8 | 77.1* | 11.4 | 2.2 | 27.5
COC(=O)CN(C#N)c1nc(OC)nc(N(C)C)n1 | 5.0 | 39.9* | -4.3 | 1.8 | 4.9
CCN(CC)C(=O)CSc1nnc([C@@H](N)C(C)C)o1 | 0.0 | 32.7* | 2.8 | -5.6 | -7.3
CNC[C@H]1Oc2ccc(NC(=O)Nc3ccc(OC)cc3)cc2C(=O)N([C@@H](C)CO)C[C@H]1C | . | . | 44.7* | -1.5 | .
COc1ccc2nc(N=Nc3ccc(N(C)C)cc3)sc2c1 | 12.6 | . | . | . | .
CCOC(=O)N=Nc1c2ccccc2c2nc3no[nH]c3nc12 | 20.6 | . | 88.4* | . | .
CCOc1ccc(NS(=O)(=O)c2ccc(C(=O)NCC3(N4CCCCC4)CCCCC3)cc2)cc1 | 15.6 | 11.5 | 4.3 | -7.4 | 9.4
CC(C)[C@H](NC(=O)C1(c2ccccc2)CCN(C(=O)OC(C)(C)C)CC1)C(=O)O | -4.2 | 26.6* | 0.4 | 2.9 | 5.2
O=C(CSc1nnc(COc2ccccc2Cl)o1)Nc1ccccc1 | 8.5 | . | 1.8 | 1.9 | .
COC(=O)Cn1cnc2c(NC(=O)c3ccccc3)ncnc21 | -0.8 | . | . | . | .
CC(C)[C@H](NC(=O)C1CC1)C(=O)N1CCC[C@H]1C(=O)NCc1ccccc1 | 4.9 | . | . | . | .
Cc1ccc(S(=O)(=O)NCc2ccncc2)cc1 | -6.5 | 4.3 | -2.4 | 6.0 | 1.1
CCn1c2ccccc2c2cc(NC(=O)COC(=O)c3ccc(F)cc3F)ccc21 | 3.3 | . | . | . | .
COc1cccc(-c2nc(NCc3ccccc3)c3ccccc3n2)c1O | -16.6 | 20.7* | 14.9 | -8.2 | 15.5
Cc1ccc(NC(=O)Cc2ccc(F)cc2)c(S(=O)(=O)N2CCOCC2)c1 | 0.1 | . | . | . | .
SMILES | TDP2 inh | Fh CTSL1 inh | Apaf-1 inh | PAD4 FP inh | GSTO1 inh
CC(=O)c1coc2c1cc(O)c1ccccc12 | 11.1 | -0.2 | 9.8 | -14.7 | 13.7
Cc1ccc(-c2noc(CCC(=O)N3CCN(c4cccc(C(F)(F)F)c4)CC3)n2)cc1 | -5.7 | 4.3 | 42.1* | -2.3 | -6.2
CCc1ccc(Cn2c(=O)n(Cc3ccc(C(=O)NCCCOC)cc3)c(=O)c3ccccc32)cc1 | -1.5 | . | . | . | .
CCN1CCc2c(sc(NC(=O)c3cc4ccccc4cc3OC)c2C(N)=O)C1 | -12.4 | 3.0 | 65.4* | -2.3 | -1.1
CC(=O)c1c(C)[nH]c(=S)c(C#N)c1-c1ccc(Cl)cc1 | -21.2 | -1.3 | 3.0 | -5.7 | 3.2
CN(C)c1ccc(N=Nc2ccc(S(=O)(=O)O)cc2)c2ccccc12 | -2.4 | 1.9 | 11.6 | -11.7 | 36.9*
Cc1cc(NS(=O)(=O)c2ccc(NC(=O)CSc3nnc(-c4cccnc4)n3-c3ccccc3)cc2)nc(C)n1 | -5.7 | . | . | . | .
